Results as given in ChEMBL document CHEMBL1136700, “Identification of a broad-spectrum azasordarin with improved pharmacokinetic properties” (Bioorg Med Chem Lett, 2003).
Values after ≈ are worked out from the molar mass of the structure shown.

How the values were obtained:
Aspergillus fumigatus = experiment: Minimum inhibitory concentration (MIC) to Aspergillus fumigatus after 48 hr; type: functional
Procedure, shortened: (§1)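 Antifungal susceptibility read visually; MIC taken as lowest drug concentration giving 90–100% inhibition of visible growth relative to drug-free controls, read over 48 h, or after 24 h where footnoted. Organisms: C. parapsilosis, C. albicans, Cryptococcus neoformans, C. glabrata, Aspergillus fumigatus, Aspergillus flavus.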

Aspergillus flavus = experiment: Minimum inhibitory concentration (MIC) against Aspergillus flavus after 24 hours; type: functional; procedure, shortened: as §1
Nakaseomyces glabratus = experiment: Minimum inhibitory concentration (MIC) to Candida glabrata after 48 hours; type: functional; procedure, shortened: as §1
Candida parapsilosis = experiment: Minimum inhibitory concentration (MIC) to Candida parapsilosis after 48 hr; type: functional; procedure, shortened: as §1
Candida albicans = experiment: Minimum inhibitory concentration (MIC) to Candida albicans after 48 hr; type: functional; procedure, shortened: as §1
Cryptococcus neoformans = experiment: Minimum inhibitory concentration against Cryptococcus neoformans after 48 hours; type: functional; procedure, shortened: as §1
[1] = Maximum plasma concentration was determined; type: ADME, organism-based
Procedure, shortened: (§2)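 Mice dosed iv at 5 mg/kg or orally at 20 mg/kg, n = 3; drug concentrations measured in plasma/serum over time to derive half-life, Cmax, total body clearance, steady-state volume and oral bioavailability.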

[2] = Total body clearance was determined; type: ADME, organism-based; details: in vivo; procedure, shortened: as §2
[3] = Volume of steady state concentration was determined; type: ADME, organism-based; details: in vivo; read-out: Vss; procedure, shortened: as §2
[4] = Oral bioavailability; type: ADME, organism-based; details: eutheria, in vivo; procedure, shortened: as §2
[5] = Half life period was measured upon intravenous administration (5 mg/kg); type: ADME, organism-based; details: in vivo; procedure, shortened: as §2
[6] = Half life period was measured upon oral administration (20 mg/kg); type: ADME, organism-based; details: in vivo; procedure, shortened: as §2
[7] = Aspergillus fumigatus, 48 h, read-out: MIC
[8] = Aspergillus flavus, 24 h, read-out: MIC
[9] = Nakaseomyces glabratus, 48 h, read-out: MIC
[10] = Lodderomyces parapsilosis, 48 h, read-out: MIC

| Structure (SMILES) | MIC (Aspergillus fumigatus; [7]) [µg/mL] | MIC (Aspergillus flavus; [8]) [µg/mL] | MIC (Nakaseomyces glabratus; [9]) [µg/mL] | MIC (Candida parapsilosis; [10]) [µg/mL] | MIC (Candida albicans) [µg/mL] | MIC (Cryptococcus neoformans) [µg/mL] | Cmax [1] [ng/mL] | clearance [2] [mL/min/kg] | Vd [3] [L/kg] | bioavailability [4] [%] | half-life [5] [h] | half-life [6] [h] | MIC (Aspergillus fumigatus) [µg/mL] | MIC (Aspergillus flavus) [µg/mL] | MIC (Nakaseomyces glabratus) [µg/mL] | MIC (Candida parapsilosis) [µg/mL] |
| --- | --- | --- | --- | --- | --- | --- | --- | --- | --- | --- | --- | --- | --- | --- | --- | --- |
| C=C(Cl)CN1C[C@H](OCC23C[C@@H]4[C@H](C)CC[C@H]4C4(C=O)CC2C=C(C(C)C)[C@@]34C(=O)O)O[C@@H]2CCC[C@H]21 | 64 (≈ 120 µM) | 4 (≈ 7.52 µM) | 0.125 (≈ 0.235 µM) | 4 (≈ 7.52 µM) | < 0.06 | 0.25 (≈ 0.47 µM) |  |  |  |  |  |  |  |  |  |  |
| CC(C)C1=CC2CC3(C=O)[C@@H]4CC[C@@H](C)[C@H]4CC2(CO[C@H]2CN(C4C=CCCC4)[C@H](C)CO2)[C@]13C(=O)O (stereo partly specified) | > 128 | > 128 | 8 (≈ 15.6 µM) | > 128 | 2 (≈ 3.91 µM) | > 128 |  |  |  |  |  |  |  |  |  |  |
| C=C(C#N)CN1C[C@H](OCC23C[C@@H]4[C@H](C)CC[C@H]4C4(C=O)CC2C=C(C(C)C)[C@@]34C(=O)O)OC[C@H]1C | > 128 | 128 (≈ 258 µM) | 1 (≈ 2.01 µM) | > 128 | 0.25 (≈ 0.503 µM) | 4 (≈ 8.05 µM) |  |  |  |  |  |  |  |  |  |  |
| CC(C)CN1C[C@H](OCC23C[C@@H]4[C@H](C)CC[C@H]4C4(C=O)CC2C=C(C(C)C)[C@@]34C(=O)O)OC[C@H]1C | > 128 | > 128 | 1 (≈ 2.05 µM) | > 128 | < 0.06 | 32 (≈ 65.6 µM) |  |  |  |  |  |  |  |  |  |  |
| C=CCN1C[C@H](OCC23C[C@@H]4[C@H](C)CC[C@H]4C4(C=O)CC2C=C(C(C)C)[C@@]34C(=O)O)OC[C@H]1C | > 128 | > 128 | 0.25 (≈ 0.53 µM) | 64 (≈ 136 µM) | 0.125 (≈ 0.265 µM) | 128 (≈ 271 µM) |  |  |  |  |  |  |  |  |  |  |
| C=C(Cl)CN1C[C@H](OCC23C[C@@H]4[C@H](C)CC[C@H]4C4(C=O)CC2C=C(C(C)C)[C@@]34C(=O)O)OC[C@H]1C | 32 (≈ 63.2 µM) | 0.5 (≈ 0.988 µM) | 0.125 (≈ 0.247 µM) | 1 (≈ 1.98 µM) | < 0.06 | < 0.06 | 5950 | 95 | 7.1 | 100 | 1.8 | 2.1 | 32 (≈ 63.2 µM) | 0.5 (≈ 0.988 µM) | 0.125 (≈ 0.247 µM) | 1 (≈ 1.98 µM) |
| CC(C)C1=CC2CC3(C=O)[C@@H]4CC[C@@H](C)[C@H]4CC2(CO[C@H]2CN(CC=C(Cl)Cl)[C@H](C)CO2)[C@]13C(=O)O | > 128 | > 128 | < 0.06 | 32 (≈ 59.2 µM) | < 0.06 | 16 (≈ 29.6 µM) |  |  |  |  |  |  |  |  |  |  |
| C=C(Cl)CN1C[C@H](OCC23C[C@@H]4[C@H](C)CC[C@H]4C4(C=O)CC2C=C(C(C)C)[C@@]34C(=O)O)O[C@H](C)[C@H]1C | 64 (≈ 123 µM) | 1 (≈ 1.92 µM) | 0.25 (≈ 0.481 µM) | 8 (≈ 15.4 µM) | < 0.06 | 0.5 (≈ 0.961 µM) |  |  |  |  |  |  |  |  |  |  |
| C=C(Cl)CON1C[C@H](OCC23C[C@@H]4[C@H](C)CC[C@H]4C4(C=O)CC2C=C(C(C)C)[C@@]34C(=O)O)OC[C@H]1C | > 128 | > 128 | 2 (≈ 3.83 µM) | > 128 | 0.125 (≈ 0.239 µM) | 1 (≈ 1.92 µM) |  |  |  |  |  |  |  |  |  |  |
| CC(C)C1=CC2CC3(C=O)[C@@H]4CC[C@@H](C)[C@H]4CC2(CO[C@H]2CN(Cc4ccccc4Cl)[C@H](C)CO2)[C@]13C(=O)O | > 128 | > 128 | 1 (≈ 1.8 µM) | > 128 | < 0.06 | 4 (≈ 7.19 µM) |  |  |  |  |  |  |  |  |  |  |
| COc1ccc(CN2C[C@H](OCC34C[C@@H]5[C@H](C)CC[C@H]5C5(C=O)CC3C=C(C(C)C)[C@@]45C(=O)O)OC[C@H]2C)cc1 | > 128 | > 128 | < 0.06 | 4 (≈ 7.25 µM) | < 0.06 | 0.5 (≈ 0.906 µM) |  |  |  |  |  |  |  |  |  |  |
| C=CC(=O)N1C[C@H](OCC23C[C@@H]4[C@H](C)CC[C@H]4C4(C=O)CC2C=C(C(C)C)[C@@]34C(=O)O)OC[C@H]1C | > 128 | > 128 | 64 (≈ 132 µM) | > 128 | 8 (≈ 16.5 µM) | 128 (≈ 264 µM) |  |  |  |  |  |  |  |  |  |  |
| CC(C)C1=CC2CC3(C=O)[C@@H]4CC[C@@H](C)[C@H]4CC2(CO[C@H]2CN[C@H](C)CO2)[C@]13C(=O)O | > 128 | > 128 | 64 (≈ 148 µM) | > 128 | 8 (≈ 18.5 µM) | > 128 |  |  |  |  |  |  |  |  |  |  |
| C=C(Cl)CN1C[C@H](OCC23C[C@@H]4[C@H](C)CC[C@H]4C4(C=O)CC2C=C(C(C)C)[C@@]34C(=O)O)OC[C@H]1C(F)(F)F | > 128 | > 128 | 1 (≈ 1.79 µM) | > 128 | < 0.06 | > 128 |  |  |  |  |  |  |  |  |  |  |
| C=C(Cl)CN1C[C@H](OCC23C[C@@H]4[C@H](C)CC[C@H]4C4(C=O)CC2C=C(C(C)C)[C@@]34C(=O)O)OC[C@H]1CO | > 128 | > 128 | 1 (≈ 1.92 µM) | 128 (≈ 245 µM) | 0.5 (≈ 0.958 µM) | 2 (≈ 3.83 µM) |  |  |  |  |  |  |  |  |  |  |
| C=C(C)CN1C[C@H](OCC23C[C@@H]4[C@H](C)CC[C@H]4C4(C=O)CC2C=C(C(C)C)[C@@]34C(=O)O)OC[C@H]1C | > 128 | 8 (≈ 16.5 µM) | 0.125 (≈ 0.257 µM) | 8 (≈ 16.5 µM) | < 0.06 | 0.125 (≈ 0.257 µM) |  |  |  |  |  |  |  |  |  |  |
| CC(C)C1=CC2CC3(C=O)[C@@H]4CC[C@@H](C)[C@H]4CC2(CO[C@H]2CN(CC=C(F)F)[C@H](C)CO2)[C@]13C(=O)O | > 128 | > 128 | 1 (≈ 1.97 µM) | 64 (≈ 126 µM) | 0.125 (≈ 0.246 µM) | 64 (≈ 126 µM) |  |  |  |  |  |  |  |  |  |  |
| C=C(Cl)CN1C[C@H](OCC23C[C@@H]4[C@H](C)CC[C@H]4C4(C=O)CC2C=C(C(C)C)[C@@]34C(=O)O)OC[C@H]1C(C)C | 32 (≈ 59.9 µM) | 2 (≈ 3.74 µM) | < 0.06 | 2 (≈ 3.74 µM) | < 0.06 | < 0.06 | 3880 | 20 | 1.6 | 83 | 1.6 | 3.1 |  |  |  |  |
| C=C(Cl)CN1C[C@H](OCC23C[C@@H]4[C@H](C)CC[C@H]4C4(C=O)CC2C=C(C(C)C)[C@@]34C(=O)O)O[C@H](C)C1 | > 128 | 4 (≈ 7.9 µM) | 0.125 (≈ 0.247 µM) | 8 (≈ 15.8 µM) | < 0.06 | > 128 |  | 13 | 0.49 |  | 0.44 |  |  |  |  |  |
| CC(C)C1=CC2CC3(C=O)[C@@H]4CC[C@@H](C)[C@H]4CC2(CO[C@H]2CN(c4ccc(Cl)s4)[C@H](C)CO2)[C@]13C(=O)O | > 128 | > 128 | 0.125 (≈ 0.228 µM) | > 128 | < 0.06 | 2 (≈ 3.65 µM) |  |  |  |  |  |  |  |  |  |  |
| CC(C)=CCN1C[C@H](OCC23C[C@@H]4[C@H](C)CC[C@H]4C4(C=O)CC2C=C(C(C)C)[C@@]34C(=O)O)OC[C@H]1C | > 128 | > 128 | 8 (≈ 16 µM) | > 128 | 0.25 (≈ 0.5 µM) | > 128 |  |  |  |  |  |  |  |  |  |  |
| CC(C)C1=CC2CC3(C=O)[C@@H]4CC[C@@H](C)[C@H]4CC2(CO[C@H]2CN(C/C=C\Cl)[C@H](C)CO2)[C@]13C(=O)O | > 128 | > 128 | 1 (≈ 1.98 µM) | > 128 | 0.125 (≈ 0.247 µM) | 128 (≈ 253 µM) |  |  |  |  |  |  |  |  |  |  |
| C=C(Cl)CN1C[C@H](OCC23C[C@@H]4[C@H](C)CC[C@H]4C4(C=O)CC2C=C(C(C)C)[C@@]34C(=O)O)OCC12CCCC2 | 8 (≈ 14.6 µM) | 0.125 (≈ 0.229 µM) | 0.015 (≈ 0.0275 µM) | 0.5 (≈ 0.916 µM) | < 0.008 | < 0.008 |  |  |  |  |  |  |  |  |  |  |
| CC(C)C1=CC2CC3(C=O)[C@@H]4CC[C@@H](C)[C@H]4CC2(CO[C@H]2CN(CC4CC4)[C@H](C)CO2)[C@]13C(=O)O | > 128 | > 128 | 8 (≈ 16.5 µM) | > 128 | 2 (≈ 4.12 µM) | > 128 |  |  |  |  |  |  |  |  |  |  |
| C=C(Br)CN1C[C@H](OCC23C[C@@H]4[C@H](C)CC[C@H]4C4(C=O)CC2C=C(C(C)C)[C@@]34C(=O)O)OC[C@H]1C | 128 (≈ 233 µM) | 4 (≈ 7.27 µM) | 0.125 (≈ 0.227 µM) | 4 (≈ 7.27 µM) | < 0.06 | < 0.06 |  |  |  |  |  |  |  |  |  |  |
| CC(C)C1=CC2CC3(C=O)[C@@H]4CC[C@@H](C)[C@H]4CC2(CO[C@H]2CN(S(=O)(=O)C4CC4)[C@H](C)CO2)[C@]13C(=O)O | > 128 | > 128 | 128 (≈ 239 µM) | > 128 | 32 (≈ 59.7 µM) | > 128 |  |  |  |  |  |  |  |  |  |  |
| CC(C)C1=CC2CC3(C=O)[C@@H]4CC[C@@H](C)[C@H]4CC2(CO[C@H]2CN(C/C=C\Br)[C@H](C)CO2)[C@]13C(=O)O | > 128 | > 128 | 1 (≈ 1.82 µM) | > 128 | < 0.06 | > 128 |  |  |  |  |  |  |  |  |  |  |
